Test results: ChEMBL document CHEMBL1221342, “Synthesis and in vitro antitumor activity of new 4,5-dihydropyrazole derivatives” (Bioorg Med Chem, 2010)

Assays:
HL-60(TB) = assay: Growth inhibition of human HL-60(TB) cells after 48 hrs by SRB assay; type: functional; conditions: HL-60, 48 h
Procedure, shortened: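 NCI 60-cell-line screen: cells grown in RPMI1640 with 5% fetal calf serum and 2 mM L-glutamine, preincubated 24 h, then exposed to compound in DMSO at five concentrations (10^-4 to 10^-8 M) for 48 h continuous exposure. Growth estimated by sulforhodamine B protein assay; reported as pGI50 (-log molar concentration inhibiting net cell growth by 50%).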

K562 = assay: Growth inhibition of human K562 cells after 48 hrs by SRB assay; type: functional; conditions: K562, 48 h
Procedure, shortened: (§1)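 NCI 60-cell-line screen. Cells grown in RPMI1640 with 5% fetal calf serum and 2 mM L-glutamine, with inoculum density set by cell line. Preincubated 24 h, then given compound in DMSO at 10^-4 to 10^-8 M (five 10-fold steps) for 48 h continuous exposure. Growth measured by SRB protein assay. GI50, TGI and LC50 reported as –log molar.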

SR = assay: Growth inhibition of human SR cells after 48 hrs by SRB assay; type: functional; procedure, shortened: as §1
EKVX = assay: Growth inhibition of human EKVX cells after 48 hrs by SRB assay; type: functional; procedure, shortened: as §1
HOP-62 = assay: Growth inhibition of human HOP62 cells after 48 hrs by SRB assay; type: functional; conditions: HOP-62, 48 h; procedure, shortened: as §1
NCI-H322M = assay: Growth inhibition of human NCI-H322M cells after 48 hrs by SRB assay; type: functional; procedure, shortened: as §1
NCI-H460 [1] = assay: Growth inhibition of human NCI-H460 cells after 48 hrs by SRB assay; type: functional; conditions: NCI-H460, 48 h; procedure, shortened: as §1
HCC 2998 = assay: Growth inhibition of human HCC2998 cells after 48 hrs by SRB assay; type: functional; conditions: HCC 2998, 48 h; procedure, shortened: as §1
HCT-116 = assay: Growth inhibition of human HCT116 cells after 48 hrs by SRB assay; type: functional; conditions: HCT-116, 48 h; procedure, shortened: as §1
HCT-15 = assay: Growth inhibition of human HCT15 cells after 48 hrs by SRB assay; type: functional; conditions: HCT-15, 48 h; procedure, shortened: as §1
HT-29 = assay: Growth inhibition of human HT-29 cells after 48 hrs by SRB assay; type: functional; conditions: HT-29, 48 h; procedure, shortened: as §1
SW-620 = assay: Growth inhibition of human SW620 cells after 48 hrs by SRB assay; type: functional; conditions: SW-620, 48 h; procedure, shortened: as §1
SF-268 = assay: Growth inhibition of human SF268 cells after 48 hrs by SRB assay; type: functional; conditions: SF-268, 48 h; procedure, shortened: as §1
SF-295 = assay: Growth inhibition of human SF295 cells after 48 hrs by SRB assay; type: functional; conditions: SF-295, 48 h; procedure, shortened: as §1
SF-539 = assay: Growth inhibition of human SF539 cells after 48 hrs by SRB assay; type: functional; conditions: SF-539, 48 h; procedure, shortened: as §1
SNB-75 = assay: Growth inhibition of human SNB75 cells after 48 hrs by SRB assay; type: functional; conditions: SNB-75, 48 h; procedure, shortened: as §1
U-251 = assay: Growth inhibition of human U251 cells after 48 hrs by SRB assay; type: functional; conditions: U-251, 48 h; procedure, shortened: as §1
Malme-3M = assay: Growth inhibition of human MALME-3M cells after 48 hrs by SRB assay; type: functional; procedure, shortened: as §1
M14 = assay: Growth inhibition of human M14 cells after 48 hrs by SRB assay; type: functional; conditions: M14, 48 h; procedure, shortened: as §1
MDA-MB-435 = assay: Growth inhibition of human MDA-MB-435 cells after 48 hrs by SRB assay; type: functional; conditions: MDA-MB-435, 48 h; procedure, shortened: as §1
SK-MEL-28 = assay: Growth inhibition of human SK-MEL-28 cells after 48 hrs by SRB assay; type: functional; conditions: SK-MEL-28, 48 h; procedure, shortened: as §1
SK-MEL-5 = assay: Growth inhibition of human SK-MEL-5 cells after 48 hrs by SRB assay; type: functional; conditions: SK-MEL-5, 48 h; procedure, shortened: as §1
UACC-62 = assay: Growth inhibition of human UACC62 cells after 48 hrs by SRB assay; type: functional; conditions: UACC-62, 48 h; procedure, shortened: as §1
IGROV-1 = assay: Growth inhibition of human IGROV1 cells after 48 hrs by SRB assay; type: functional; conditions: IGROV-1, 48 h; procedure, shortened: as §1
OVCAR-4 = assay: Growth inhibition of human OVCAR4 cells after 48 hrs by SRB assay; type: functional; conditions: OVCAR-4, 48 h; procedure, shortened: as §1
OVCAR-8 = assay: Growth inhibition of human OVCAR8 cells after 48 hrs by SRB assay; type: functional; conditions: OVCAR-8, 48 h; procedure, shortened: as §1
NCI/ADR-RES = assay: Growth inhibition of human NCI/ADR-RES cells after 48 hrs by SRB assay; type: functional; procedure, shortened: as §1
SK-OV-3 = assay: Growth inhibition of human SKOV3 cells after 48 hrs by SRB assay; type: functional; conditions: SK-OV-3, 48 h; procedure, shortened: as §1
786-0 = assay: Growth inhibition of human 786-0 cells after 48 hrs by SRB assay; type: functional; conditions: 786-0, 48 h; procedure, shortened: as §1
CAKI-1 = assay: Growth inhibition of human Caki1 cells after 48 hrs by SRB assay; type: functional; conditions: CAKI-1, 48 h; procedure, shortened: as §1
UO-31 = assay: Growth inhibition of human UO31 cells after 48 hrs by SRB assay; type: functional; conditions: UO-31, 48 h; procedure, shortened: as §1
DU-145 = assay: Growth inhibition of human DU145 cells after 48 hrs by SRB assay; type: functional; conditions: DU-145, 48 h; procedure, shortened: as §1
[2] = Growth inhibition of human Hs 578T cells after 48 hrs by SRB assay; type: functional; procedure, shortened: as §1
T47D = assay: Growth inhibition of human T47D cells after 48 hrs by SRB assay; type: functional; procedure, shortened: as §1
NCI-H460 [3] = assay: Cytotoxicity against human NCI-H460 cells after 72 hrs by SRB assay; type: functional, cell-based; conditions: NCI-H460, 72 h
Procedure, shortened: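 NCI-H460 (ATCC) cells seeded in 96-well plates in growth medium. Scalar drug concentrations added 24 h after plating, then 72 h exposure. Surviving cells stained with sulforhodamine B, OD read at 570 nm. IC50 (50% growth inhibition) fitted from dose–response curves. Mean ± SE of at least three independent experiments.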

COc1cc(C2=NNC(c3ccc(N(C)C)cc3)C2)cc(OC)c1OC (configuration not stated)
1.26 µM: GI50 (HOP-62) | GI50 (NCI-H460 [1])
6.31 µM: TGI (EKVX; read-out: pTGI (converted)) | TGI (NCI-H460 [1]; read-out: pTGI (converted)) | TGI (SK-MEL-5; read-out: pTGI (converted)) | TGI ([2]; read-out: pTGI (converted))
3.98 µM: GI50 (UACC-62) | GI50 (OVCAR-8) | GI50 (SK-OV-3)
0.251 µM: GI50 (SR) | GI50 (SF-295)
0.794 µM: TGI (SF-295; read-out: pTGI (converted))
1.58 µM: GI50 (HL-60(TB)) | GI50 (HCC 2998)
1.1 µM: IC50 (NCI-H460 [3])
2.51 µM: GI50 (HCT-15) | GI50 (M14) | GI50 (CAKI-1) | GI50 [2]
0.631 µM: GI50 (HT-29) | GI50 (U-251)
79.4 µM: TGI (K562; read-out: pTGI (converted))
2 µM: GI50 (EKVX) | GI50 (HCT-116) | GI50 (SF-268) | GI50 (SK-MEL-5) | GI50 (NCI/ADR-RES) | GI50 (786-0) | GI50 (DU-145)
20 µM: TGI (HCT-116; read-out: pTGI (converted)) | GI50 (T47D)
15.8 µM: GI50 (SK-MEL-28) | GI50 (OVCAR-4)
0.398 µM: GI50 (K562) | GI50 (SW-620)
3.16 µM: TGI (SF-539; read-out: pTGI (converted)) | TGI (IGROV-1; read-out: pTGI (converted))
5.01 µM: TGI (HL-60(TB); read-out: pTGI (converted)) | TGI (HCC 2998; read-out: pTGI (converted)) | GI50 (UO-31) | TGI (DU-145; read-out: pTGI (converted))
50.1 µM: TGI (UO-31; read-out: pTGI (converted))
12.6 µM: GI50 (NCI-H322M)
0.501 µM: GI50 (SF-539) | GI50 (IGROV-1)
1 µM: GI50 (SNB-75) | GI50 (MDA-MB-435)
> 100 µM: TGI (HOP-62; read-out: pTGI (converted)) | TGI (NCI-H322M; read-out: pTGI (converted)) | TGI (HCT-15; read-out: pTGI (converted)) | TGI (HT-29; read-out: pTGI (converted)) | TGI (SW-620; read-out: pTGI (converted)) | TGI (SF-268; read-out: pTGI (converted)) | TGI (SNB-75; read-out: pTGI (converted)) | TGI (U-251; read-out: pTGI (converted)) | TGI (Malme-3M; read-out: pTGI (converted)) | TGI (SK-MEL-28; read-out: pTGI (converted)) | TGI (UACC-62; read-out: pTGI (converted)) | TGI (OVCAR-4; read-out: pTGI (converted)) | TGI (OVCAR-8; read-out: pTGI (converted)) | TGI (NCI/ADR-RES; read-out: pTGI (converted)) | TGI (SK-OV-3; read-out: pTGI (converted)) | TGI (786-0; read-out: pTGI (converted)) | TGI (CAKI-1; read-out: pTGI (converted)) | TGI (T47D; read-out: pTGI (converted))
7.94 µM: TGI (SR; read-out: pTGI (converted)) | GI50 (Malme-3M)
